The values below come from ChEMBL document CHEMBL4049454, “7-Substituted 2-Nitro-5,6-dihydroimidazo[2,1-b][1,3]oxazines: Novel Antitubercular Agents Lead to a New Preclinical Candidate for Visceral Leishmaniasis” (J Med Chem, 2017).

The nature of series [1]: Apparent permeability from apical to basolateral side in human Caco2 cells after 150 mins by LC-MS/MS analysis. The class given is ADME, cell-based. To be noted: Caco-2. A general note: Passage across Caco-2 layers is used to estimate intestinal permeability.
The nature of series [2]: Apparent permeability from basolateral to apical side in human Caco2 cells after 150 mins by LC-MS/MS analysis. It is filed as ADME, cell-based. To be noted: Caco-2.
A further series relates to Trypanosoma cruzi. Description: […] activity against Trypanosoma cruzi infected in human MRC-5 cells by luciferase reporter gene assay. The class given is functional, cell-based. To be noted: MRC5. An outline of the steps:
(§1)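 Run at LMPH as IC50 determinations. L. infantum was grown in primary peritoneal mouse macrophages and T. cruzi on human lung fibroblasts (MRC-5). Each value is the mean of at least two independent determinations, run alongside MRC-5 and macrophage cytotoxicity tests.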

A further series deals with Leishmania infantum. Description: Antileishmanial activity against Leishmania infantum infected in primary peritoneal mouse macrophages by luciferase reporter gene assay. The class given is functional. An outline of the steps:
as §1
On the technique in general: Reporter assays use an easily measured gene product as a stand-in for the process of interest.

The test system of series [3] is Mycobacterium tuberculosis. As to the kind of experiment: Antitubercular activity against Mycobacterium tuberculosis infected in BALB/c mouse assessed as reduction in bacterial burden at 100 mg/kg, po qd administered every 5 days a week for 3 weeks. The class given is functional, organism-based. An outline of the steps:
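Acute infection model in BALB/c mice: dosing at 100 mg/kg daily, 5 days a week for 3 weeks, starting day 11 after infection. Read-out is CFU reduction in treated mice, usually reported as a ratio of mean CFU reduction versus mice given the reference nitroimidazole.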

Series [4] can be described thus: Extrapolated AUCinfinity in swiss albino mouse plasma at 40 mg/kg, po by LC-MS/MS analysis.

Activity calls are given as the source filed them. The rule behind the calls is not given here.

The term Papp A→B denotes how fast a substance crosses the layer from the apical side. The Papp B→A is how fast a substance crosses the layer from the basolateral side. Take `C[C@]1(COc2ccc(OC(F)(F)F)cc2)Cn2cc([N+](=O)[O-])nc2O1`: the Papp A→B at […] in series [1] amounted to 22.6 ×10⁻⁶ cm/s. Also, the apparent permeability from basolateral to apical (Papp B→A) at […] in series [2] came to 24.7 ×10⁻⁶ cm/s.

By IC50 is commonly meant the point on the concentration scale where inhibition reaches its midpoint. Read a low IC50 as inhibition by little substance. In turn, `O=[N+]([O-])c1cn2c(n1)OC(COc1ccc(OC(F)(F)F)cc1)CC2` (stereo not drawn) had an IC50 with Trypanosoma cruzi of 61 nM.

In the case of `O=[N+]([O-])c1cn2c(n1)OC(COc1ccc(-c3ccc(F)nc3)nc1)CC2` (stereo not drawn), in the series with Leishmania infantum, the IC50 was > 64000 nM.

With `O=[N+]([O-])c1cn2c(n1)OC[C@@H](OCc1ccc(OC(F)(F)F)cc1)C2`, the result in series [3] was Active.

Turning to `C[C@]1(COCc2ccc(-c3ccc(OC(F)(F)F)cc3)cc2)CCn2cc([N+](=O)[O-])nc2O1`, the outcome in series [3] was Active.

As to `O=[N+]([O-])c1cn2c(n1)OC(COc1ccc(-c3ccc(F)cc3)cc1)CC2` (stereo not drawn), 63 nM corresponded to half-maximal inhibition with Trypanosoma cruzi (IC50).

For orientation: AUC(0-inf) means the area under the concentration-time curve extrapolated to infinity. On to `O=[N+]([O-])c1cn2c(n1)OC(COCc1ccc(-c3ccc(OC(F)(F)F)cc3)cc1)CC2` (stereo not drawn), for which the AUC(0-inf) in series [4] was 47100 ng·h/mL.
